Reference: ChEMBL document CHEMBL2029346, “Discovery and synthesis of hydronaphthoquinones as novel proteasome inhibitors” (J Med Chem, 2012)
The source made the active and inactive calls. The rule behind the calls is not given here.

Experiments:
[1] = Inhibition of chymotrypsin-like activity of proteasome by fluorogenic assay; type: subcellular
In short: (§1)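 Purified rabbit 20S proteasome; CT-L activity measured by fluorogenic assay. Compounds were first screened for % CT-L inhibition, then dose-response runs gave IC50.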

[2] = Inhibition of chymotrypsin-like activity of proteasome at 10 uM by fluorogenic assay; type: subcellular; in short: as §1
[3] = Inhibition of trypsin-like activity of proteasome at 10 uM by fluorogenic assay; type: subcellular
[4] = Inhibition of trypsin-like activity of proteasome by fluorogenic assay; type: subcellular
[5] = species on record: Oryctolagus cuniculus; assay: Inhibition of rabbit 20S proteasome activity at 10 uM after 30 mins
In short: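 Purified rabbit 20S proteasome (1.5 nM final) was preincubated with compound at 10 μM, or 0.1% DMSO vehicle, in 50 mM Tris-HCl pH 7.6 at room temperature for 30 min. Chymotrypsin-like activity was then read by fluorogenic assay before dialysis (t = 0) and normalized to the DMSO control.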

[6] = species on record: Oryctolagus cuniculus; assay: Irreversible inhibition of rabbit 20S proteasome activity at 10 uM after 30 mins measured after 4 hrs of dialysis
In short: (§2)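 Compound at 10 μM or 0.1% DMSO was preincubated with 1.5 nM rabbit 20S proteasome in 50 mM Tris-HCl pH 7.6 for 30 min at room temperature. Mixtures were dialysed (3500 MWCO) against the same buffer at 4 °C and sampled at 0, 0.5, 1, 4, 8 and 18 h. CT-L activity was normalized to DMSO control.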

[7] = Inhibition of chymotrypsin-like activity of proteasome in human MDA-MB-468 cells after 48 hrs
In short: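 MDA-MB-468 cells grown in DMEM with 10% FCS, penicillin/streptomycin, at 37 °C in 5% CO2. They were exposed to a range of concentrations or DMSO vehicle for 48 h, lysed in Tris pH 8.0/EDTA/NaCl/0.5% NP-40 for 30 min at 4 °C, and spun at 12000g. CT-L activity was read fluorogenically on 5 μg lysate, with lysate replacing purified proteasome.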

[8] = Inhibition of chymotrypsin-like activity of proteasome in human MDA-MB-231 cells after 48 hrs
In short: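 MDA-MB-231 cells exposed to a range of concentrations or DMSO vehicle for 48 h, then lysed (Tris pH 8.0, EDTA, NaCl, 0.5% NP-40). CT-L activity was measured fluorogenically using 5 μg lysate; IC50 derived.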

[9] = tested on: MDA-MB-468; assay: Inhibition of chymotrypsin-like activity of proteasome in human MDA-MB-468 cells assessed as accumulation of ubiquitinated cellular proteins after 11 hrs by Western blotting
In short: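 MDA-MB-468 cells (DMEM, 10% FCS, 37 °C, 5% CO2) given varying concentrations or DMSO for 11 h, then lysed in NP-40 buffer. Lysate (30 μg) was run on SDS-PAGE, transferred to nitrocellulose, probed with anti-ubiquitin, and detected by ECL.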

[10] = tested on: MDA-MB-468; assay: Antiproliferative activity against human MDA-MB-468 cells after 11 hrs by MTT assay; type: functional, cell-based; conditions: MDA-MB-468, 11 h
In short: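 MDA-MB-468 human breast cancer cells grown in DMEM with 10% FCS and penicillin/streptomycin at 37 °C, 5% CO₂. Cells plated, attached overnight, then exposed to varying compound concentrations or vehicle (DMSO) for 11 h.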

[11] = species on record: Oryctolagus cuniculus; assay: Irreversible inhibition of rabbit 20S proteasome activity at 10 uM after 30 mins measured after 0.5 to 18 hrs of dialysis; in short: as §2
[12] = Inhibition of chymotrypsin-like activity of proteasome in human MDA-MB-468 cells after 11 hrs by fluorogenic assay in whole cell extracts; conditions: MDA-MB-468, 11 h
[13] = Inhibition of postglutamylpeptidase hydrolysis-like activity of proteasome by fluorogenic assay; type: subcellular

Row | SMILES | IC50 [1] [µM] | inhibition [2] [%] | IC50 [4] [µM] | further results
1 | O=S(=O)(Nc1cc(Sc2ncn[nH]2)c(O)c2ccccc12)c1ccc(-c2ccccc2)cc1 | 0.28 | > 70 | 4.22 | 
2 | CC(C)C[C@H](NC(=O)[C@H](Cc1ccccc1)NC(=O)c1cnccn1)B(O)O |  |  |  | inhibition [5]: 87%; inhibition [6]: inactive
3 | O=S(=O)(Nc1cc(Sc2nnn[nH]2)c(O)c2ccccc12)c1ccc(-c2ccc(C(F)(F)F)cc2)cc1 | 0.88 | > 70 | 1.14 | IC50 [7]: 1.01 µM; IC50 [8]: 0.44 µM; inhibition [9]: Dose-dependent effect; IC50 [10]: 17 µM; inhibition [5]: 73%; inhibition [11]: Active; IC50 [12]: 15.6 µM
4 | O=C(O)CSc1cc(NS(=O)(=O)c2cccs2)c2ccccc2c1O | 3 | > 70 |  | inhibition [3]: < 70%; IC50 [13]: 8.1 µM; IC50 [7]: 7.22 µM; IC50 [8]: 3.54 µM; inhibition [5]: 68%; inhibition [11]: Active
5 | O=S(=O)(Nc1cc(Sc2ncn[nH]2)c(O)c2ccccc12)c1ccc(C2CCCCC2)cc1 | 0.3 | > 70 | 7 | 
6 | O=S(=O)(Nc1ccc(O)c2ccccc12)c1cccs1 | > 30 |  |  | 
7 | O=S(=O)(Nc1cc(Sc2nnn[nH]2)c(O)c2ccccc12)c1ccc(-c2ccc(F)cc2)cc1 | 0.23 | > 70 | 2 | 
8 | O=S(=O)(Nc1cc(Sc2nnn[nH]2)c(O)c2ccccc12)c1cccs1 | 0.51 | > 70 | 0.2 | 
9 | O=S(=O)(Nc1cc(Sc2ncn[nH]2)c(O)c2ccccc12)c1ccc(Oc2ccccc2)cc1 | 0.15 | > 70 | 4.2 | 
10 | O=S(=O)(Nc1cc(Sc2nnn[nH]2)c(O)c2ccccc12)c1ccc(-c2ccccc2)s1 | 0.23 | > 70 | 0.55 | 
11 | O=S(=O)(Nc1cc(Sc2ncn[nH]2)c(O)c2ccccc12)c1cccc2ccccc12 | 0.65 | > 70 |  | inhibition [3]: < 70%
12 | O=S(=O)(Nc1cc(Sc2nnn[nH]2)c(O)c2ccccc12)c1ccc(Cl)c(Cl)c1 | 0.54 | > 70 | 0.57 | 
13 | O=S(=O)(Nc1cc(Sc2ncn[nH]2)c(O)c2ccccc12)c1ccc2ccccc2c1 | 0.3 | > 70 | 2 | 
14 | O=S(=O)(Nc1cc(Sc2ncn[nH]2)c(O)c2ccccc12)c1cccs1 |  | > 70 |  | inhibition [3]: < 70%
15 | O=S(=O)(Nc1cc(Cl)c(O)c2ccccc12)c1cccs1 | > 30 |  |  | 
16 | O=C(O)CCSc1cc(NS(=O)(=O)c2cccs2)c2ccccc2c1O | 5.7 |  |  | 
17 | O=S(=O)(Nc1cc(Br)c(O)c2ccccc12)c1cccs1 | > 30 |  |  | 
18 | O=S(=O)(Nc1cc(Sc2ncn[nH]2)c(O)c2ccccc12)c1ccc(-c2ccccc2)s1 | 0.73 | > 70 | 2.35 | 

Further lines, with some results ahead:

Row | IC50 [1] [µM] | inhibition [2] [%] | IC50 [4] [µM] | SMILES | further results
19 | 1.97 | > 70 |  | O=S(=O)(Nc1cc(Sc2ncn[nH]2)c(O)c2ccccc12)c1ccc(S(=O)(=O)c2ccccc2)s1 | inhibition [3]: < 70%
20 | > 100 |  |  | O=C(O)CSc1ccc(NS(=O)(=O)c2cccs2)c2ccccc12 | 
21 | 2.47 | > 70 | 7.2 | O=S(=O)(Nc1cc(Sc2ncn[nH]2)c(O)c2ccccc12)c1ccc(-c2ccc(C(F)(F)F)cc2)cc1 | 
22 | 0.22 | > 70 | 4.8 | O=S(=O)(Nc1cc(Sc2nnn[nH]2)c(O)c2ccccc12)c1ccc(-c2ccccc2)cc1 | 
23 | > 100 |  |  | O=C(O)COc1cc(NS(=O)(=O)c2cccs2)c2ccccc2c1O | 
24 | 0.23 | > 70 | 1.85 | O=S(=O)(Nc1cc(Sc2nnn[nH]2)c(O)c2ccccc12)c1ccc(C2CCCCC2)cc1 | 
25 | 0.63 | > 70 | 1.1 | O=S(=O)(Nc1cc(Sc2nnn[nH]2)c(O)c2ccccc12)c1ccc(Cl)s1 | 
26 | > 5 |  |  | CCOc1cc(NS(=O)(=O)c2cccs2)c2ccccc2c1O | 
27 | 0.4 | > 70 | 1.35 | O=S(=O)(Nc1cc(Sc2nnn[nH]2)c(O)c2ccccc12)c1ccc2ccccc2c1 | 
28 | > 10 |  |  | CCOC(=O)CSc1cc(NS(=O)(=O)c2cccs2)c2ccccc2c1O | 
29 | 4.05 | > 70 |  | O=C(O)c1ccccc1Sc1cc(NS(=O)(=O)c2cccs2)c2ccccc2c1O | inhibition [3]: < 70%
30 | 0.18 | > 70 | 2.37 | O=S(=O)(Nc1cc(Sc2ncn[nH]2)c(O)c2ccccc12)c1ccc(-c2ccc(F)cc2)cc1 | 
31 | 0.22 | > 70 | 1.3 | O=S(=O)(Nc1cc(Sc2nnn[nH]2)c(O)c2ccccc12)c1ccc(Oc2ccccc2)cc1 | 
32 | 0.4 | > 70 | 2.8 | COc1ccc(-c2ccc(S(=O)(=O)Nc3cc(Sc4nnn[nH]4)c(O)c4ccccc34)cc2)cc1 | 
33 | > 100 |  |  | O=C(O)CS(=O)(=O)c1cc(NS(=O)(=O)c2cccs2)c2ccccc2c1O | 
34 | 0.57 | > 70 | 0.75 | O=S(=O)(Nc1cc(Sc2nnn[nH]2)c(O)c2ccccc12)c1ccc(Cl)cc1 | 
35 | 0.48 | > 70 | 1.55 | O=S(=O)(Nc1cc(Sc2nnn[nH]2)c(O)c2ccccc12)c1ccc(-c2ccccn2)s1 | 
36 | > 30 |  |  | O=S(=O)(Nc1cc(I)c(O)c2ccccc12)c1cccs1 | 
37 | > 5 |  |  | CN(C)C(=O)CCSc1cc(NS(=O)(=O)c2cccs2)c2ccccc2c1O | 
38 | 0.6 | > 70 | 1.38 | O=S(=O)(Nc1cc(Sc2nnn[nH]2)c(O)c2ccccc12)c1ccccc1 | 
39 | > 5 |  |  | CNC(=O)CCSc1cc(NS(=O)(=O)c2cccs2)c2ccccc2c1O | 
40 | 1.61 | > 70 |  | O=S(=O)(Nc1cc(Sc2ncn[nH]2)c(O)c2ccccc12)c1ccn(S(=O)(=O)c2ccccc2)c1 | inhibition [3]: < 70%
41 | 0.47 | > 70 | 1.45 | CCCCCc1ccc(S(=O)(=O)Nc2cc(Sc3nnn[nH]3)c(O)c3ccccc23)cc1 | 
42 | 4.2 | > 70 |  | Cn1nnnc1Sc1cc(NS(=O)(=O)c2cccs2)c2ccccc2c1O | inhibition [3]: < 70%
43 | > 5 |  |  | CCSc1cc(NS(=O)(=O)c2cccs2)c2ccccc2c1O | 
44 | > 5 |  |  | O=S(=O)(Nc1cc(SCCO)c(O)c2ccccc12)c1cccs1 | 
